# Published values pooled from the literature.
# Compare with care: the assays were run in different laboratories.
# Target: Serine/threonine-protein kinase DCLK2 (DCLK2, Homo sapiens, UniProt Q8N568)
# Sequence (Q8N568 1-766, as in one of the studies): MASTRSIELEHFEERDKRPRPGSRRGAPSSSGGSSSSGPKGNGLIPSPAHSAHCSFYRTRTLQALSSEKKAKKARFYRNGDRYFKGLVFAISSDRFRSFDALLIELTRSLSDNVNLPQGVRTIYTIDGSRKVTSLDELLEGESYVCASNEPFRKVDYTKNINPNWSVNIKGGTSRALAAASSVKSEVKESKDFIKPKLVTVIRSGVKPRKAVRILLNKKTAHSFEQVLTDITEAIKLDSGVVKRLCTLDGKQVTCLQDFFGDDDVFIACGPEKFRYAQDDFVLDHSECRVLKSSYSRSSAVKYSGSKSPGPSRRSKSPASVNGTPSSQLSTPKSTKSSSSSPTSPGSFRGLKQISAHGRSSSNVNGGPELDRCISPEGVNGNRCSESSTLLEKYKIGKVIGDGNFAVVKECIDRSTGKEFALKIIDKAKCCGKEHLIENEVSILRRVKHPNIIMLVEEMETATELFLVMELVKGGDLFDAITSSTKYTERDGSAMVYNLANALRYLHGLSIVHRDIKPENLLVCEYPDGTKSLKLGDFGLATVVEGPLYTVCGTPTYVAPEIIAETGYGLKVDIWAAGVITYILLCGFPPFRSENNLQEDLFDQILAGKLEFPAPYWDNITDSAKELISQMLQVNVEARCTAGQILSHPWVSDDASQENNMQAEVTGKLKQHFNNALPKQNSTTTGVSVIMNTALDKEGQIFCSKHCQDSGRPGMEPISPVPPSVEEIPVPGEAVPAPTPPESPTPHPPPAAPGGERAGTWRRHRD
SMILES,effect on,technique,tested at,remaining binding [%]
Cc1cnc(Nc2ccc(C(=O)N3CCC(N4CCCC4)CC3)cc2)nc1-c1cc2ccccc2s1,binding,competition with immobilised ligand,1 µM,100
C=CC(=O)N1CCC(C(=O)NCC(=O)N2CCN(c3nc(-c4cnc(N)nc4C(F)F)nc(N4CCOCC4)n3)CC2)CC1,binding,competition with immobilised ligand,1 µM,98
FC(F)(F)Oc1cccc(-c2cnc3ccc(-c4ccncc4)nn23)c1,cell-free assay,competition with immobilised ligand,5 µM,100
Cc1cnn2ncc(-c3ccnc(N(C)C)n3)c2c1,binding,,1 µM,100
O=C(Nc1c[nH]nc1C(=O)NC1CCNCC1)c1cc(F)cc(F)c1,binding,competition with immobilised ligand,1 µM,100
O=C(c1ccc(Nc2ncc(Cl)c(-c3ccc(Cl)s3)n2)cc1)N1CCC(N2CCCC2)CC1,binding,competition with immobilised ligand,1 µM,90
Cc1cc(-n2nc(Cc3cc(F)cc(C(F)(F)F)c3)nc2C)ccc1C(N)=O,cell-free assay,competition with immobilised ligand,1 µM,100
c1cnn2ncc(-c3ccnc(N4CCC45COC5)n3)c2c1,binding,,1 µM,78
c1cncc(-c2cccc(Nc3nccc(NC4CCCCC4)n3)c2)c1,binding,competition with immobilised ligand,10 µM,100
CCC(=O)N[C@H]1CC[C@@H](C(=O)N(C)c2ccc(-c3nc4ccccc4o3)cc2)C1,cell-free assay,competition with immobilised ligand,1 µM,98
CNC(=O)[C@@H]1CC[C@@H](n2c(-c3ccc4cnccc4c3)nc3ccc(C(=O)NCc4cccc(C(N)=O)c4)cc32)C1,binding,competition with immobilised ligand,1 µM,100
Cn1nc(C(F)(F)F)cc1-c1cnc(N2CCc3cc(S(=O)(=O)Nc4c(F)cc(Cl)cc4F)cc(N4CCCC4=O)c32)nc1,cell-free assay,competition with immobilised ligand,1 µM,100
O=C(c1ccc(Nc2nccc(-c3cc4ccccc4s3)n2)cc1)N1CCC(N2CCCC2)CC1,binding,competition with immobilised ligand,1 µM,97
CCOC(=O)c1cc2cc(-c3cc(C(=O)NCc4ccc(C(=O)O)cc4)nn3C)ccc2[nH]1,cell-free assay,competition with immobilised ligand,0.1 µM,100
COc1ccnn2ncc(-c3ccnc(N(C)C)n3)c12,binding,,1 µM,100
CN(C)CC#Cc1ccc(OCCCc2sc(N3CCc4cccc(C(=O)Nc5nc6ccccc6s5)c4C3)nc2C(=O)O)c(F)c1,cell-free assay,competition with immobilised ligand,1 µM,100
Nc1ncc2c(n1)-c1c([nH]c3ccc(C#CC4CC4)cc13)CCCC2,binding,competition with immobilised ligand,1 µM,89
CC1CCCN1c1nccc(-c2cnn3ncccc23)n1 (stereo not shown),binding,,1 µM,100
NS(=O)(=O)c1cc(NC(=O)Cc2ccccc2)ccc1Oc1cccc(Cl)c1,cell-free assay,competition with immobilised ligand,1 µM,99
